Bioassay records as filed in PubChem BioAssay.
KCNK3 block: human KCNK3 channel inhibition, primary screen; O14649; CHO-KCNK3 thallium flux, FluxOR fluorescence; hits give low values; B-score at 10 µM; hit rate 0.84% among 340,000; AID 602410;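 active = B-score under library mean minus 4 SD, starting fluorescence ratio at most library mean plus 5 SD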;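 also: more negative B-score means stronger inhibition of thallium flux through KCNK3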
KCNK9 block: blocks the human KCNK9 two-pore domain potassium channel | B-score at 10 µM | AID 488922 | hit rate 1.2% among 310,000 | Q9NPC2 | HEK293 KCNK9, FluxOR thallium flux fluorescence; hits give low values;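 active = ratio B-score over 3 SD below the library mean, with starting fluorescence within 5 SD of its mean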;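 also: negative B-score means less thallium flux so channel inhibition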
KCNQ1 inh: blocks the human KCNQ1 potassium channel | AID 2642 | B-score at 10 µM | CHO-K1 KCNQ1, FluxOR thallium flux fluorescence; hits give high values | P51787 | hit rate 1.3% among 310,000;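 active = compounds whose thallium flux B-score, printed positive for inhibition, exceeds three library SD while starting fluorescence stays within three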;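 also: channel opened by potassium depolarization with thallium stimulus after 20 min compound exposure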
Target sequence (P51787 whole entry, looked up): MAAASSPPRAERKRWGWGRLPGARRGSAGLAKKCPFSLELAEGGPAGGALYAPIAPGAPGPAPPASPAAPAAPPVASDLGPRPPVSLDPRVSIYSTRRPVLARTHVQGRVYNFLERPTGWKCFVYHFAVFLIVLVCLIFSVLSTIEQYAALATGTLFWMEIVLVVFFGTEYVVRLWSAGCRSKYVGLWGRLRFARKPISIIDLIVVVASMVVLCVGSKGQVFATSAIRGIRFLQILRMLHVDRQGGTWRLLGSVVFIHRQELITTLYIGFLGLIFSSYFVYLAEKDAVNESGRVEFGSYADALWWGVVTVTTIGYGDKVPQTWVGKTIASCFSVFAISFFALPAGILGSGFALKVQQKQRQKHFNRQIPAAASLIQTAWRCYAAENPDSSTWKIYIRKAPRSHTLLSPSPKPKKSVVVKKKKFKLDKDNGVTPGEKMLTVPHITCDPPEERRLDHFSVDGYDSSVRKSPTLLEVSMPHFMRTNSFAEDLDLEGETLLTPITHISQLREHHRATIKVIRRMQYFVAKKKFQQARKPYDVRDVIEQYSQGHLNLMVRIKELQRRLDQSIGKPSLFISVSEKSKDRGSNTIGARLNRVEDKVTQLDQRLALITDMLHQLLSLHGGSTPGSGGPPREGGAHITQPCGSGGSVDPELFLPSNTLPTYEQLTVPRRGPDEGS
KCNQ1 pot: potentiates or activates the human KCNQ1 potassium channel; B-score at 10 µM; CHO-K1 KCNQ1, thallium flux FluxOR fluorescence; hits give high values; hit rate 0.35% among 310,000;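 active = fluorescence ratio B-score, a plate-corrected score, at least three library SD, with initial intensity B-score within 5 SD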
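System: CHO-K1 cells stably expressing KCNQ1 / Medium: assay buffer for compound exposure, DMSO matched across wells / Reagent: thallium- and potassium-containing depolarizing buffer / Compound: one concentration, matched DMSO / Incubation: 20 min compound pretreatment at room temperature / Measured by: kinetic FluxOR fluorescence, 10 s baseline plus 110 s post-stimulus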
hERG rescue: shields human hERG channel from block by proarrhythmic agents; Q12809; CHO-hERG, FluxOR thallium flux, dofetilide IC70 present; activation (rescue from dofetilide block), less the hit threshold, % at 10 µM; hit rate 0.51% among 310,000;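 active = activation above the mean of controls blocked by dofetilide plus 5 SD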;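 also: thallium influx through hERG after potassium depolarization seen as dye fluorescence rise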
Cl transport mod: KCC2 (human) Cl- transport modulation. Q9H2X9. KCC2 cells, thallium flux FluoZin-2 fluorescence. B-score of Tl+ flux slope (higher = more flux/activation; lower = inhibition) at 10 µM. hit rate 2.2% among 190,000;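 active = thallium flux slope and its plate-corrected score both differing from the plate sample mean at a set confidence after two filtering rounds, in either direction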;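 also: slope of fluorescence scaled to starting intensity during 10 to 20 s after thallium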
KCNK3 inh conf: confirmation of human KCNK3 two-pore domain potassium channel inhibitors | shares compounds with KCNK3 block | ratio percent of control, % at 10 µM | CHO-KCNK3 thallium flux, FluxOR fluorescence; 0% buffer, 100% carvedilol maximal block | hit rate 99% among 2,400;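 active = ratio percent of control, averaged over triplicates, above buffer control mean plus 5 SD, cut at about 64% in these data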;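 also: ratio is the fluorescence rise from min to max over baseline after thallium stimulus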
KCNK3 uninduced: counter-screen for KCNK3 inhibitors: effect in non-induced cells; shares compounds with KCNK3 block; non-induced KCNK3 parental cells, FluxOR thallium flux; hits give low values; thallium flux ratio (lower = more inhibition) at 10 µM; hit rate 40% among 2,400; AID 651747;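 active = thallium flux ratio, averaged over three wells, more than 5 SD below the buffer control mean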;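 also: host cells are CHO cells without KCNK3 induction; ratio is peak minus trough fluorescence over baseline then normalized to buffer controls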
Numbers without * were called inactive. Only some compounds are listed: those with a hit (about 4.1% of all), similar ones and a draw of the others.

How did N#Cc1nc(COc2ccc(Cl)cc2)oc1NCc1ccc2c(c1)OCO2 do in these assays?
KCNK3 block: -11*; KCNK9 block: inactive; KCNQ1 inh: inactive; KCNQ1 pot: inactive; hERG rescue: -9; KCNK3 inh conf: 138*; KCNK3 uninduced: 0.16*

Results for COc1ccc(C)cc1NC(=O)CN(c1ccc(F)cc1)S(C)(=O)=O ?
KCNK3 block: inactive; KCNK9 block: inactive; KCNQ1 inh: inactive; KCNQ1 pot: inactive; hERG rescue: -14; Cl transport mod: -0.038

How did CCOc1ccc(-c2csc(NC(=O)c3ccco3)n2)cc1 do in these assays?
KCNK3 block: inactive; KCNK9 block: inactive; KCNQ1 inh: inactive; KCNQ1 pot: inactive; hERG rescue: 1

What do the screens show for `O=c1[nH]cnc2[nH]ncc12`?
KCNK3 block: inactive; KCNK9 block: inactive; KCNQ1 inh: inactive; KCNQ1 pot: inactive; hERG rescue: -6; Cl transport mod: 0.054

What do the screens show for `CN1C(=O)S/C(=C\c2ccccc2OCc2ccc(C(=O)O)cc2)C1=O`?
KCNK3 block: inactive; KCNK9 block: inactive; KCNQ1 inh: inactive; KCNQ1 pot: inactive; hERG rescue: -5; Cl transport mod: -2.4

What do the screens show for `CC(C)(C)c1ccc(C(=O)/C(C#N)=C/c2cccs2)cc1`?
KCNK3 block: -12*; KCNK9 block: inactive; KCNQ1 inh: 6*; KCNQ1 pot: inactive; hERG rescue: -5; Cl transport mod: -1.7; KCNK3 inh conf: 111*; KCNK3 uninduced: inactive

What do the screens show for `Cc1cccc(-n2c(SCC(=O)N3CC(=O)Nc4ccccc43)nc3ccccc3c2=O)c1`?
KCNK3 block: -10*; KCNK9 block: inactive; KCNQ1 inh: inactive; KCNQ1 pot: inactive; hERG rescue: -15; Cl transport mod: -0.79; KCNK3 inh conf: 100*; KCNK3 uninduced: inactive

Results for COCCn1c(SCC(=O)NCc2ccc3c(c2)OCO3)nnc1-c1c[nH]c2ccccc12 ?
KCNK3 block: inactive; KCNK9 block: inactive; KCNQ1 inh: inactive; KCNQ1 pot: inactive; hERG rescue: -6

Results for COCCOc1nc2c(c(=O)n(C)c(=O)n2C)n1Cc1cccc(OC)c1 ?
KCNK3 block: -11*; KCNK9 block: inactive; KCNQ1 inh: inactive; KCNQ1 pot: inactive; hERG rescue: -7; Cl transport mod: -0.45; KCNK3 inh conf: 66*; KCNK3 uninduced: inactive

What do the screens show for `CN(c1ccccc1)S(=O)(=O)c1cccc(NC(=O)c2ccc3ncsc3c2)c1`?
KCNK3 block: -9.5*; KCNK9 block: -7.1*; KCNQ1 inh: inactive; KCNQ1 pot: inactive; hERG rescue: -14; KCNK3 inh conf: 130*; KCNK3 uninduced: 0.14*

Results for O=C(COc1cccc2cccnc12)N/N=C/c1cccn1-c1ccc(F)cc1 ?
KCNK3 block: -8.7*; KCNK9 block: inactive; KCNQ1 inh: inactive; KCNQ1 pot: inactive; hERG rescue: -21; Cl transport mod: -2.3; KCNK3 inh conf: 108*; KCNK3 uninduced: inactive

How did Cc1ccc2nc(N/N=C\c3ccc([N+](=O)[O-])o3)nc(-c3ccccc3)c2c1 do in these assays?
KCNK3 block: -11*; KCNK9 block: -6.9*; KCNQ1 inh: 7*; KCNQ1 pot: inactive; hERG rescue: -20; Cl transport mod: -2; KCNK3 inh conf: 147*; KCNK3 uninduced: 0.087*

How did O=C(CNC(=O)c1ccc(Br)o1)Nc1ncccc1O do in these assays?
KCNK3 block: inactive; KCNK9 block: inactive; KCNQ1 inh: inactive; KCNQ1 pot: inactive; hERG rescue: -11

How did O=C(Cn1ncc2c(=O)oc3ccccc3c21)NCc1cccnc1 do in these assays?
KCNK3 block: inactive; KCNK9 block: inactive; KCNQ1 inh: inactive; KCNQ1 pot: inactive; hERG rescue: -13; Cl transport mod: 0.41

What do the screens show for `Cc1ccc(-n2nnnc2SCC#N)cc1`?
KCNK3 block: inactive; KCNK9 block: inactive; KCNQ1 inh: inactive; KCNQ1 pot: inactive; hERG rescue: -16; Cl transport mod: -0.099

Results for O=C(Nc1ccccc1)C1=C(O)CC(c2ccoc2)CC1=Nc1ccccc1 (stereo not drawn) ?
KCNK3 block: -8.8*; KCNK9 block: inactive; KCNQ1 inh: inactive; KCNQ1 pot: inactive; hERG rescue: -8; Cl transport mod: 1; KCNK3 inh conf: 113*; KCNK3 uninduced: 0.16*

What do the screens show for `C=CCNC(=O)/C(C#N)=C/c1ccccc1OCc1ccc(C(=O)OC)cc1`?
KCNK3 block: inactive; KCNK9 block: inactive; KCNQ1 inh: inactive; KCNQ1 pot: inactive; hERG rescue: -7; Cl transport mod: 0.71

Results for COc1ccc(OC)c(NC(=O)CN(C)S(=O)(=O)c2ccc3nc(C)sc3c2)c1 ?
KCNK3 block: inactive; KCNK9 block: inactive; KCNQ1 inh: inactive; KCNQ1 pot: inactive; hERG rescue: -5; Cl transport mod: 0.002

How did CC(=O)N/C(=C/c1ccc2c(c1)OCO2)C(=O)NCCCO do in these assays?
KCNK3 block: inactive; KCNK9 block: inactive; KCNQ1 inh: inactive; KCNQ1 pot: inactive; hERG rescue: -6; Cl transport mod: 0.22

Results for CC(C)C(C(=O)NCc1ccccc1)N(CC1CCCO1)C(=O)CNS(=O)(=O)c1ccccc1 (stereo not drawn) ?
KCNK3 block: inactive; KCNK9 block: inactive; KCNQ1 inh: inactive; KCNQ1 pot: inactive; hERG rescue: -4

How did CCCNC(=O)c1ccccc1NS(=O)(=O)c1ccc(OC)c(OC)c1 do in these assays?
KCNK3 block: inactive; KCNK9 block: inactive; KCNQ1 inh: inactive; KCNQ1 pot: inactive; hERG rescue: -7; Cl transport mod: 0.31

How did O=[N+]([O-])c1cc(C(F)(F)F)ccc1Oc1cccnc1[N+](=O)[O-] do in these assays?
KCNK3 block: inactive; KCNK9 block: inactive; KCNQ1 inh: inactive; KCNQ1 pot: inactive; hERG rescue: -13; Cl transport mod: 0.17

How did O=[N+]([O-])c1ccc(C2=NN(CCO)C(=Nc3ccc(OC(F)(F)F)cc3)SC2)cc1 do in these assays?
KCNK3 block: -10*; KCNK9 block: inactive; KCNQ1 inh: inactive; KCNQ1 pot: inactive; hERG rescue: -9; Cl transport mod: 0.27; KCNK3 inh conf: 131*; KCNK3 uninduced: inactive

How did CCN(C(=O)CSc1nc2ccccc2c(=O)n1Cc1ccc(C)cc1)C1CCS(=O)(=O)C1 (stereo not drawn) do in these assays?
KCNK3 block: -9.5*; KCNK9 block: inactive; KCNQ1 inh: inactive; KCNQ1 pot: inactive; hERG rescue: -12; KCNK3 inh conf: 97*; KCNK3 uninduced: inactive
